ChEMBL document CHEMBL3244020, “Trichloroacetamidines, a new class of positive inotropic agents” (J Med Chem, 1978)
Active and inactive are the calls of the source. No cut-off for these calls is given here.

What was measured:
[1] = Positive inotropic activity in cat heart papillary muscle assessed as concentration required to increase contractile force by 500 mg measured for 5 to 30 mins; type: functional, Felis catus, Muscle tissue
How it was run: (§1)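 Right-ventricular cat papillary muscles in Krebs–Henseleit at 37 °C, field-stimulated at 1/s (4–10 ms, 6–10 V). Muscles equilibrated about 90 min, until force fell to 25–30% of original. Compound added and force recorded at 5, 10, 20 and 30 min, followed by ouabain 0.5 μg/mL. Positives were retested on three more preparations at ≥3 concentrations. Scored as mg increase in contractile force.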

[2] = Positive inotropic activity in cat heart papillary muscle assessed as increase in contractile force at 2.5 ug/mL measured for 5 to 30 mins; type: functional, Felis catus, Muscle tissue; how it was run: as §1
[3] = (§2) Positive inotropic activity in cat heart papillary muscle assessed as increase in contractile force at 10 ug/mL measured for 5 to 30 mins; type: functional, Felis catus, Muscle tissue; how it was run: as §1
Felis catus [4] = species: Felis catus; test: Positive inotropic activity in cat heart papillary muscle assessed as increase in contractile force up to 10 ug/mL measured for 5 to 30 mins in presence of beta-adrenergic inhibitor sotalol; type: functional, tissue-based
How it was run: (§3)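 Cat right-ventricular papillary muscle in Krebs–Henseleit at 37 °C, electrically driven at 1/s. Force recorded 5–30 min after compound, in the presence of the β-blocker sotalol at 10 μg/mL. Scored as mg increase in contractile force.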

Felis catus [5] = species: Felis catus; test: Positive inotropic activity in cat heart papillary muscle assessed as increase in contractile force at 10 ug/mL measured for 5 to 30 mins in presence of beta-adrenergic inhibitor sotalol; type: functional, tissue-based; how it was run: as §3
[6] = Positive inotropic activity in cat heart papillary muscle assessed as increase in contractile force at 0.156 ug/mL measured for 5 to 30 mins; type: functional, Felis catus, Muscle tissue
How it was run: (§4)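 Right-ventricular cat papillary muscles in Krebs–Henseleit solution at 37 °C, paced at 1/s (4–10 ms, 6–10 V square waves). Equilibrated about 90 min; compound added once force had fallen to 25–30% of original (1.5–2 h). Force recorded 5, 10, 20 and 30 min after addition, then ouabain 0.5 μg/mL added. Increase over 20% scored positive. Actives retested on three further preparations at ≥3 concentrations.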

Felis catus [7] = species: Felis catus; test: (§5) Positive inotropic activity in cat heart papillary muscle assessed as increase in contractile force at 0.63 ug/mL measured for 5 to 30 mins; type: functional; details: Muscle tissue
How it was run: (§6)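 Right-ventricular papillary muscles from cat hearts in a 100-mL bath of Krebs–Henseleit solution at 37 °C, driven electrically with square waves of 4–10 ms, 6–10 V, 1/s. Equilibrated about 90 min until force fell to 25–30% of initial. Compound added, contractile force read at 5, 10, 20 and 30 min, then ouabain 0.5 μg/mL as a responsiveness check. Positive inotropy means a rise above 20%.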

Felis catus [8] = species: Felis catus; test: as §2; type: functional; details: Muscle tissue; how it was run: as §1
Cavia porcellus = species: Cavia porcellus; test: (§7) Inhibition of guinea pig kidney Na+-K+ dependent ATPase after 10 to 20 mins
How it was run: (§8)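 Partially purified membrane ATPase from calf heart or guinea pig renal cortex. Reaction started by final addition of enzyme. Incubated at 37 °C under air, with aliquots taken at 10 and 20 min. Liberated phosphate measured by the Lowry–Lopez method. I50 came from log inhibitor vs percent inhibition lines, at least three points. This was done only where acute inhibition was >50% at 1 × 10⁻³ M.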

Bos taurus = species: Bos taurus; test: (§9) Inhibition of calf heart Na+-K+ dependent ATPase after 10 to 20 mins; how it was run: as §8
Canis familiaris = test: Positive inotropic activity in Beagle dog assessed as increase in left ventricular contractile force at 50 mg/kg, iv; type: functional, organism-based; parameters: dose 50 mg/kg; details: Canis lupus familiaris, Heart left ventricle
[9] = as §7; parameters: species or system Cavia porcellus; details: read-out: I50; how it was run: as §8
[10] = Inhibition of calf heart Na+-K+ dependent ATPase preincubated for 30 mins measured after 10 to 20 mins; parameters: species or system Bos taurus; details: read-out: I50
How it was run: (§10)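 Partially purified membrane ATPase from calf heart or guinea pig renal cortex. Inhibitor plus enzyme were preincubated 30 min at 10× final concentrations, then added to the otherwise complete assay system. Incubated at 37 °C under air, with aliquots taken at 10 and 20 min. Liberated phosphate measured by the Lowry–Lopez method. I50 came from log inhibitor vs percent inhibition lines, at least three points.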

[11] = as §9; parameters: species or system Bos taurus; details: read-out: I50; how it was run: as §8
[12] = Positive inotropic activity in cat heart papillary muscle assessed as increase in contractile force at 0.5 ug/mL measured for 5 to 30 mins; type: functional, Felis catus, Muscle tissue; how it was run: as §4
[13] = Positive inotropic activity in cat heart papillary muscle assessed as increase in contractile force at 1 ug/mL measured for 5 to 30 mins; type: functional, Felis catus, Muscle tissue; how it was run: as §4
[14] = Positive inotropic activity in cat heart papillary muscle assessed as increase in contractile force at 2 ug/mL measured for 5 to 30 mins; type: functional, Felis catus, Muscle tissue; how it was run: as §4
Felis catus [15] = species: Felis catus; test: Positive inotropic activity in heart papillary muscle isolated from reserpine-treated cat assessed as increase in contractile force at 10 ug/mL measured for 5 to 30 mins; type: functional, tissue-based; details: Muscle tissue
How it was run: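 Cats pretreated with reserpine 0.5 mg/kg ip before papillary muscle isolation. Right-ventricular muscles kept in Krebs–Henseleit at 37 °C, stimulated at 1/s, and force recorded at 5–30 min after compound addition.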

[16] = as §5; type: functional, Felis catus, Muscle tissue; how it was run: as §6
[17] = Positive inotropic activity in cat heart papillary muscle assessed as increase in contractile force at 0.8 ug/mL measured for 5 mins (reference value: 1080 mg); type: functional, Felis catus, Muscle tissue
[18] = Dissociation constant, pKa of the compound; type: physicochemical
How it was run: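 pKa determined in water or in 30% EtOH–70% H2O, depending on compound.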

[19] = Inhibition of guinea pig kidney Na+-K+ dependent ATPase preincubated for 30 mins measured after 10 to 20 mins; parameters: species or system Cavia porcellus; details: read-out: I50; how it was run: as §10

SMILES | Activity [1] [µg/mL] | Activity [2] [mg] | Activity [3] [mg] | Activity (Felis catus [4]) | other results
Cl.N=C(NCCCO)C(Cl)(Cl)Cl | >10 | <200 | 201 | Active | –
ClC(Cl)(Cl)C1=NCCCN1 | 2.77 | 201 | >600 | – | Activity (Felis catus [5]): inactive; Activity [6]: <200 mg
N=C(NCc1ccccc1)C(Cl)(Cl)Cl | – | – | <200 | Active | –
N=C(NCCO)C(Cl)(Cl)Cl | 5.5 | <200 | >600 | Active | Activity (Felis catus [7]): inactive
C/N=C(\N(C)C)C(Cl)(Cl)Cl | – | – | – | – | Activity (Felis catus [5]): inactive
C[C@@H](NC(=N)C(Cl)(Cl)Cl)c1ccccc1 | – | – | – | – | Activity (Felis catus [8]): inactive
N=C(NCc1ccccc1CO)C(Cl)(Cl)Cl | – | – | 201 | Active | I50 (Cavia porcellus): inactive; I50 (Bos taurus): inactive
C[C@@H]1O[C@@H](O[C@H]2C[C@@H](O)[C@]3(CO)[C@H]4[C@H](O)C[C@]5(C)[C@@H](C6=CC(=O)OC6)CC[C@]5(O)[C@@H]4CC[C@]3(O)C2)[C@H](O)[C@H](O)[C@H]1O [OUABAIN] | – | – | – | – | Activity (Canis familiaris): Active; IC50 [9]: 0.5 µM; IC50 [10]: 0.2 µM; IC50 [11]: 0.5 µM; Activity [12]: 201 mg; Activity [13]: >600 mg; Activity [14]: >600 mg
Cl.N=C(N)C(Cl)(Cl)Cl | 2.68 | 201 | >600 | Active | Activity (Felis catus [15]): Active; Activity [16]: <200 mg
CC(CCc1ccc(O)cc1)NCCc1ccc(O)c(O)c1 (stereo not given) [DOBUTAMINE] | – | – | – | – | Activity [17]: 1640 mg
Cl.N=C(NCCc1ccc(O)c(O)c1)C(Cl)(Cl)Cl | >10 | <200 | 201 | – | Activity (Felis catus [5]): inactive; Activity (Felis catus [7]): inactive
C/N=C(\NCC1CC1)C(Cl)(Cl)Cl.Cl | – | – | >600 | Active | –
COc1ccc(CNC(=N)C(Cl)(Cl)Br)cc1 | – | – | – | – | pKa [18]: 6.15
C[C@H](NC(=N)C(Cl)(Cl)Cl)c1ccccc1.Cl | >10 | – | <200 | Active | –
COc1ccc(CNC(=N)C(F)(Cl)Cl)cc1 | – | – | – | – | IC50 [19]: 2 µM; IC50 [9]: 15 µM; IC50 [10]: 2 µM; IC50 [11]: 20 µM; pKa [18]: 6.18
CNC(=N)C(Cl)(Cl)Cl.Cl | 0.98 | >600 | >600 | – | Activity (Felis catus [5]): inactive; I50 (Cavia porcellus): inactive; IC50 [11]: 1000 µM; Activity [16]: 201 mg
N=C(NCc1cn(C(=O)c2ccccc2)c2ccccc12)C(Cl)(Cl)Cl | 6.2 | 201 | >600 | Active | Activity (Felis catus [15]): Active; Activity [16]: <200 mg
COC(CNC(=N)C(Cl)(Cl)Cl)COc1ccccc1 (stereo not given) | – | – | 201 | Active | –
C=CCNC(=N)C(Cl)(Cl)Cl.Cl | 2.78 | 201 | >600 | – | Activity (Felis catus [5]): inactive; Activity (Felis catus [15]): Active; Activity (Felis catus [7]): inactive
CCCNC(=N)C(Cl)(Cl)Cl.Cl | 2.22 | 201 | >600 | Active | Activity [6]: < 200 mg
ClC(Cl)(Cl)C1=NCCN1 | 4.86 | 201 | >600 | Active | Activity [16]: <200 mg

SMILES | Activity [1] [µg/mL] | Activity [2] [mg] | Activity [3] [mg] | Activity (Felis catus [4]) | other results
N=C(NCCc1c[nH]c2ccccc12)C(Cl)(Cl)Cl | 2.33 | 201 | >600 | Active | IC50 [19]: 4 µM; IC50 [9]: 150 µM; IC50 [11]: 33 µM; Activity [6]: 201 mg
C=CCN/C(=N\C)C(Cl)(Cl)Cl.Cl | 3.89 | 201 | >600 | Active | Activity (Felis catus [7]): inactive
Cl.N=C(NCC1CC1)C(Cl)(Cl)Cl | 3.21 | 201 | 201 | Active | Activity (Felis catus [15]): Active; Activity [16]: <200 mg
N=C(NCCc1ccccc1)C(Cl)(Cl)Cl | – | – | – | – | Activity (Felis catus [8]): inactive
N=C(NCCc1ccc(O)cc1)C(Cl)(Cl)Cl | – | – | >600 | Active | –
Cl.N=C(NCCCNC(=N)C(Cl)(Cl)Cl)C(Cl)(Cl)Cl | >10 | – | <200 | Active | –
Cc1ccc(CNC(=N)C(Cl)(Cl)Cl)cc1.Cl | 8.43 | <200 | >600 | Active | Activity [16]: <200 mg
Cn1cc(CNC(=N)C(Cl)(Cl)Cl)c2ccccc21 | – | – | 201 | Active | –
N=C(NCC(O)c1ccccc1)C(Cl)(Cl)Cl (stereo not given) | – | – | >600 | Active | –
COc1ccc(CNC(=N)C(Cl)(Cl)Cl)cc1.Cl | 4.99 | 201 | >600 | Active | Activity (Felis catus [15]): Active; IC50 [19]: 100 µM; IC50 [9]: 800 µM; IC50 [10]: 5 µM; IC50 [11]: 20 µM; Activity [16]: <200 mg; pKa [18]: 6
N=C(NCC(O)COc1ccccc1)C(Cl)(Cl)Cl (stereo not given) | – | – | 201 | Active | –
CC(=O)Nc1ccc(OCC(O)CNC(=N)C(Cl)(Cl)Cl)cc1 (stereo not given) | – | – | 201 | Active | –
COc1ccccc1CNC(=N)C(Cl)(Cl)Cl.Cl | 4.75 | 201 | 201 | Active | Activity (Felis catus [15]): Active; Activity [16]: <200 mg
CC(=O)OC(CNC(=N)C(Cl)(Cl)Cl)COc1ccccc1.Cl (stereo not given) | 4.96 | 201 | >600 | Active | Activity (Felis catus [15]): Active; IC50 [10]: 70 µM; IC50 [11]: 170 µM; Activity [16]: <200 mg
N=C(Nc1ccccc1)C(Cl)(Cl)Cl | – | – | – | – | Activity (Felis catus [8]): inactive
O=C(NCCO)C(Cl)(Cl)Cl | – | – | – | Active | Activity (Felis catus [8]): inactive
C=CCN(C)C(=N)C(Cl)(Cl)Cl.O=C(O)/C=C\C(=O)O | 5.47 | 201 | >600 | Active | Activity [16]: <200 mg
C=CCN(CC=C)C(=N)C(Cl)(Cl)Cl | – | – | – | – | Activity (Felis catus [8]): inactive
COc1cccc(CNC(=N)C(Cl)(Cl)Cl)c1.Cl | >10 | – | 201 | Active | –
CN(C)C(=N)C(Cl)(Cl)Cl.Cl | – | – | >600 | Active | –
